Reference: ChEMBL document CHEMBL4699460, “Integrating DNA-encoded chemical libraries with virtual combinatorial library screening: Optimizing a PARP10 inhibitor” (Bioorg Med Chem Lett, 2020)
pIC50: −log10 of the molar value.

Key:
[1] = target: T1, Protein mono-ADP-ribosyltransferase PARP10 (Homo sapiens) (UniProt Q53GL7); assay: (§1) Inhibition of N-terminal FLAG-tagged and C-terminal strep-tagged human PARP10 (805 to 1025 residues) expressed in baculovirus infected Sf9 cells assessed as reduction in NAD+-dependent ADP ribosylation using histone as substrate at 10 uM incubated for 1 hr in presence of biotinylated NAD+ and activated DNA by chemiluminescence based microplate reader assay relative to control
T1 sequence (whole entry): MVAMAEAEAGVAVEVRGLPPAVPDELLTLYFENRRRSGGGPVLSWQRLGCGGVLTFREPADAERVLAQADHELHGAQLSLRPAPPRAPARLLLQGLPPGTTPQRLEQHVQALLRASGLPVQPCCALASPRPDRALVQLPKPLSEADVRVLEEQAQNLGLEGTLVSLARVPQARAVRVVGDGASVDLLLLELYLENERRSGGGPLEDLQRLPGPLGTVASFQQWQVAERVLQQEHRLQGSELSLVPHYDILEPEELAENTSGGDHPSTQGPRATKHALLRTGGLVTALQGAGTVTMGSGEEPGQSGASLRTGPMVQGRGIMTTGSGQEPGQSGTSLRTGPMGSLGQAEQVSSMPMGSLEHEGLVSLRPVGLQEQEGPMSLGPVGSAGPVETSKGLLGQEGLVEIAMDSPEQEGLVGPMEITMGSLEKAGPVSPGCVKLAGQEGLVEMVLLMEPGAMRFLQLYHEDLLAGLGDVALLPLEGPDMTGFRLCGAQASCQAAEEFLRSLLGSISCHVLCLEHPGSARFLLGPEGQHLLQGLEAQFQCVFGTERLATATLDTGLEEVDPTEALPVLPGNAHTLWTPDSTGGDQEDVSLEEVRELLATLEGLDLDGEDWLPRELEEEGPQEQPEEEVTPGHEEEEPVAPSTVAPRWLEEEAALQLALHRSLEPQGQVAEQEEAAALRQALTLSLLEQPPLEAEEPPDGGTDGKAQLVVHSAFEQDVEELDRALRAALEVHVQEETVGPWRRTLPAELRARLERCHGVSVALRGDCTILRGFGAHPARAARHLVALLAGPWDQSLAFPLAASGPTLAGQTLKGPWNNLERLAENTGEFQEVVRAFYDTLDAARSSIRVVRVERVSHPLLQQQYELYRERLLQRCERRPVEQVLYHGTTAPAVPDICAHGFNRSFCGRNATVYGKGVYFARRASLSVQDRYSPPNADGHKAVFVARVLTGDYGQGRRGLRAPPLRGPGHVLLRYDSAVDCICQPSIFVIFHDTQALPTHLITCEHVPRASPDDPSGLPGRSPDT

[2] = target: Protein mono-ADP-ribosyltransferase PARP14 (Homo sapiens) (UniProt Q460N5); assay: as §1, with “His-GST tagged” for “FLAG-tagged and C-terminal strep-tagged”, “PARP14 (1470” for “PARP10 (805”, “1801” for “1025”, “1” for “10”
[3] = target: T1, Protein mono-ADP-ribosyltransferase PARP10 (Homo sapiens); assay: as §1, with “at 1” for “at 10”, “assay” for “assay relative to control”
[4] = target: Protein mono-ADP-ribosyltransferase PARP14 (Homo sapiens) (UniProt Q460N5); assay: as §1, with “His-GST tagged” for “FLAG-tagged and C-terminal strep-tagged”, “PARP14 (1470” for “PARP10 (805”, “1801” for “1025”
[5] = target: T2, Protein mono-ADP-ribosyltransferase PARP10 (Homo sapiens, UniProt Q53GL7); assay: as §1, with “substrate” for “substrate at 10 uM”, “assay” for “assay relative to control”
T2 sequence (Q53GL7 whole entry): T1 sequence (whole entry)
Summary of the method: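 The IC50 was derived from a concentration-dependent inhibition curve for PARP10 in the histone ADP-ribosylation assay.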

Sequence of Protein mono-ADP-ribosyltransferase PARP14 (Homo sapiens) (Q460N5 whole entry): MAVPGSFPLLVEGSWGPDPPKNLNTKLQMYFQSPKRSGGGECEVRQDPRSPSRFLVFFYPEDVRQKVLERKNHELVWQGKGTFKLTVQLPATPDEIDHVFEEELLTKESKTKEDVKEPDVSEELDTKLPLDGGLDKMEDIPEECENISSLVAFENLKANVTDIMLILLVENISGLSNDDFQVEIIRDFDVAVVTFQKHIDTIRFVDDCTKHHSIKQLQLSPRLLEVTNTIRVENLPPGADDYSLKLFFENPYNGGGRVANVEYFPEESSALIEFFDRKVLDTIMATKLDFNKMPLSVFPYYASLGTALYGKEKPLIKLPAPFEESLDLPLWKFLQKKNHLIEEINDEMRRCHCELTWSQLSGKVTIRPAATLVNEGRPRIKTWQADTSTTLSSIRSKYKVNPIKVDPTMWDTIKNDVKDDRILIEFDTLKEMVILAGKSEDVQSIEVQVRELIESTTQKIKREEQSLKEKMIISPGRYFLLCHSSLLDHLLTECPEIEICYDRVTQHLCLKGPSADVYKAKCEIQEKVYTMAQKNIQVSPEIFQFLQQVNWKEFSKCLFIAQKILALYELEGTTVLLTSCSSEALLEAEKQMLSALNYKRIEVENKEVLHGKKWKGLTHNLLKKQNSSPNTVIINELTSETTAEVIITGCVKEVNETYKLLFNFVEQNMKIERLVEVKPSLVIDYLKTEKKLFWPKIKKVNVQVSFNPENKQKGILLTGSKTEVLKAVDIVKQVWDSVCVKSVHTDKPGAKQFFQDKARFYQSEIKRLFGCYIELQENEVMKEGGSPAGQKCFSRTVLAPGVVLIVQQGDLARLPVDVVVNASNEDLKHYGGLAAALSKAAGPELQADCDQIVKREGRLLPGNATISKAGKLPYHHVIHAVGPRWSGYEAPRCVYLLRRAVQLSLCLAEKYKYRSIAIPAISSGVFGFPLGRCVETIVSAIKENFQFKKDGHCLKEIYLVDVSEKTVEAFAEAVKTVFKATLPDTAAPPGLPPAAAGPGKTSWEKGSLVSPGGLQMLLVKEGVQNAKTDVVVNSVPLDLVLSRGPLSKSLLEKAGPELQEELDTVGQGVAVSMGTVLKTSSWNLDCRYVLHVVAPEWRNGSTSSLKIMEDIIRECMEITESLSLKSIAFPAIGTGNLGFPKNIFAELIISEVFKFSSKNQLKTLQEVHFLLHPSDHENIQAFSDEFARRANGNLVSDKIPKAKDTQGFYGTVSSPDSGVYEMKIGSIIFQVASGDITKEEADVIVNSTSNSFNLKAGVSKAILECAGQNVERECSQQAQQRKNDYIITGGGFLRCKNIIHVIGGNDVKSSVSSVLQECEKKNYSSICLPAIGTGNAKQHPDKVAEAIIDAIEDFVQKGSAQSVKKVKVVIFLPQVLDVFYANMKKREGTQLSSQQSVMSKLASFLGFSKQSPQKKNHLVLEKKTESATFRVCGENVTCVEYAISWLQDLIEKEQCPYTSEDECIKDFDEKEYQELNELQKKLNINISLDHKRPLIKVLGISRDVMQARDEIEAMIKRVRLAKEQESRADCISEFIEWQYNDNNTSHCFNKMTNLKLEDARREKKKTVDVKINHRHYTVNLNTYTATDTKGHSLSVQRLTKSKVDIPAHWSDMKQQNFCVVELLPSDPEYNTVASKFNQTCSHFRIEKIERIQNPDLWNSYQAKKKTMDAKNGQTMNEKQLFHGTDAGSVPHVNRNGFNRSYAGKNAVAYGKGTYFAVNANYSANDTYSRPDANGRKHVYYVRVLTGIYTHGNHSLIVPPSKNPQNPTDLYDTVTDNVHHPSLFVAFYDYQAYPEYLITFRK

Row | Structure (SMILES) | inhibition [1] [%] | inhibition [2] [%] | inhibition [3] [%] | inhibition [4] [%] | pIC50 [5]
1 | O=C1CCCc2cc(C(=O)N3C[C@@H]4C[C@H]3CN4C(=O)CCc3nc4ccccc4[nH]c3=O)ccc21 | 12 | 7 | 13 | – | –
2 | O=C(COc1ccc2c(c1)CCCC2=O)NC[C@@H]1CCCN1C(=O)CCc1nc2ccccc2[nH]c1=O | 35 | 6 | 0 | 10 | –
3 | O=C(CCc1nc2ccccc2[nH]c1=O)NCC(=O)N1CCN(C(=O)Nc2ccc3c(c2)C(=O)CCC3)CC1 | 46 | 0 | 17 | – | 4.55
4 | O=C(CCc1nc2ccccc2[nH]c1=O)NCC(=O)N1CCN(C(=O)COc2cccc3c2CCCC3=O)CC1 | 10 | 2 | 13 | – | –
5 | O=C1CCCc2c(OCC(=O)N3CCN(C(=O)CCc4nc5ccccc5[nH]c4=O)C[C@@H]3CO)cccc21 | 9 | 12 | 15 | – | –
6 | O=C(COc1ccc2c(c1)C(=O)CCC2)NC1CCN(C(=O)CCc2nc3ccccc3[nH]c2=O)CC1 | 16 | 27 | 11 | – | –
7 | O=C1CCCc2cc(C(=O)N3CCN(C(=O)CCc4nc5ccccc5[nH]c4=O)C[C@H]3CO)ccc21 | 4 | 0 | 13 | – | –
8 | O=C(NC[C@@H]1CCCN1C(=O)CCc1nc2ccccc2[nH]c1=O)c1ccc2c(c1)CCCC2=O | 37 | 0 | 0 | 5 | –
9 | CC[C@H]1CN(C(=O)COc2cccc3c2CCCC3=O)CCN1C(=O)CCc1nc2ccccc2[nH]c1=O | 15 | 17 | 1 | – | –
